The results in this text go back to ChEMBL document CHEMBL4196105, “Discovery of β-Arrestin Biased Ligands of 5-HT7R” (J Med Chem, 2018).

Calls of active or inactive are those of the source. The calls are words filed in the database; no cut-off is given here.

Assay [1] addresses T1, 5-hydroxytryptamine receptor 7 (Homo sapiens, UniProt P34969). In words: Antagonist activity at human 5-HT7 receptor expressed in HEK293 cells assessed as inhibition of Gs protein-mediated cAMP accumulation by luminescence-based assay relative to SB269970. In kind it is functional, cell-based. Summed up: (§1)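 HEK293 cells transiently transfected by calcium phosphate with human 5-HT7R and GloSensor-22F cAMP biosensor. After 5-6 h recovery, loaded with GloSensor reagent in HBSS/20 mM HEPES, pH 7.4. Test compounds at 0.01 nM-100 μM final; antagonist mode uses 5-HT stimulation. Luminescence read. Data normalised to 5-HT or SB269970 (100%) and vehicle (0%). Three experiments, at least triplicate.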
(In general: Changes in cAMP serve as a functional read-out for many G protein-coupled receptors.)

In assay [2] the target is T1, 5-hydroxytryptamine receptor 7. Nature of the assay: Antagonist activity at tTA containing TCS cleavage site-fused 5-HT7 receptor (unknown origin) expressed in tTA-dependent luciferase reporter/TEV-fused beta-arrestin2 expressing HTLA cells assessed as inhibition of 5-HT-induced beta-arrestin2 recruitment after 22 hrs by Tango assay. In kind it is functional, cell-based.

The species named for assay [3] is Homo sapiens. Nature of the assay: Selectivity index, ratio of Ki for human 5-HT2B receptor to Ki for human 5-HT7 receptor. Put shortly:
(§2)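 Selectivity index taken as Ki at the other 5-HT receptor subtype divided by Ki at 5-HT7R, each from [3H]LSD membrane binding run by the NIMH PDSP. Ki values are means of at least three experiments in triplicate.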

The species named for assay [4] is Homo sapiens. Nature of the assay: Selectivity index, ratio of Ki for human 5-HT2C receptor to Ki for human 5-HT7 receptor. Summed up: as §2
Assay [5] addresses 5-hydroxytryptamine receptor 2B (Homo sapiens, UniProt P41595). In words: Displacement of [3H]LSD from human 5-HT2B receptor expressed in HEK cell membranes after 1.5 hrs by microbeta scintillation counting method.
For assay [6], the species on record is Homo sapiens. In words: Selectivity index, ratio of Ki for human 5-HT1E receptor to Ki for human 5-HT7 receptor. Put shortly: as §2
The species named for assay [7] is Homo sapiens. In words: Selectivity index, ratio of Ki for human 5-HT6 receptor to Ki for human 5-HT7 receptor. Summed up:
as §2

Assay [8] deals with 5-hydroxytryptamine receptor 6 (Homo sapiens, UniProt P50406). Nature of the assay: Displacement of [3H]LSD from human 5-HT6 receptor expressed in HEK cell membranes after 1.5 hrs by microbeta scintillation counting method. Put shortly: (§3)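 Radioligand binding performed by the NIMH Psychoactive Drug Screening Program. Crude membranes from cells expressing recombinant receptor, with [3H]LSD, in 50 mM Tris-HCl, 10 mM MgCl2, 1 mM EDTA, pH 7.4. Eleven test concentrations. Incubated 1.5 h at room temperature, protected from light. Filtered onto PEI-soaked GF/B filters, then scintillation counting. IC50 converted to Ki; at least three experiments in triplicate.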
Chain of 5-hydroxytryptamine receptor 6 (P50406 whole entry): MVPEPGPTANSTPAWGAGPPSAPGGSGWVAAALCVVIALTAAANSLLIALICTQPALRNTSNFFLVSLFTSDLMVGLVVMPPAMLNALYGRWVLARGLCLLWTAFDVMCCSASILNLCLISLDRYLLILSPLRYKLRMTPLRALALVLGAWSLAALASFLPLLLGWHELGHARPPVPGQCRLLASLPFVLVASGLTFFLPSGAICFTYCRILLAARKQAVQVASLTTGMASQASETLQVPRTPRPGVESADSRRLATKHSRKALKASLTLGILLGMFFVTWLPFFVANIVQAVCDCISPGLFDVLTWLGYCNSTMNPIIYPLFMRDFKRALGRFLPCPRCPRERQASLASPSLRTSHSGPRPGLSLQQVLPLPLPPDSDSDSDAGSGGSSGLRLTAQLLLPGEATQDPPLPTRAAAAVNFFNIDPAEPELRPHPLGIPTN

Assay [9] deals with 5-hydroxytryptamine receptor 5A (Homo sapiens, UniProt P47898). In words: Displacement of [3H]LSD from human 5-HT5A receptor expressed in HEK cell membranes after 1.5 hrs by microbeta scintillation counting method. Summed up: as §3
Chain of 5-hydroxytryptamine receptor 5A (P47898 whole entry): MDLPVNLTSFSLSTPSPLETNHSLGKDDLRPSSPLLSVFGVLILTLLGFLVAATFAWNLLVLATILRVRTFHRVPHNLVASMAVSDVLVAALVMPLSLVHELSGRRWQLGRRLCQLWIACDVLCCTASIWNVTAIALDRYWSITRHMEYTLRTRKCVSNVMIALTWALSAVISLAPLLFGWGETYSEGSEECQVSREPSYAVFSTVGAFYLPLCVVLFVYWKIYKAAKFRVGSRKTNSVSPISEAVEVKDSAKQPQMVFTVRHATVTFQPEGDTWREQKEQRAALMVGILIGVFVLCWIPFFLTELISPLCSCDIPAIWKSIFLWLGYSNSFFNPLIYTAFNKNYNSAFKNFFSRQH
For orientation: Loss of bound radioactivity is the signal in a displacement assay; it reports binding, not function.

The target of assay [10] is T1, 5-hydroxytryptamine receptor 7. In words: Agonist activity at tTA containing TCS cleavage site-fused 5-HT7 receptor (unknown origin) expressed in tTA-dependent luciferase reporter/TEV-fused beta-arrestin2 expressing HTLA cells assessed as induction of beta-arrestin2 recruitment after 22 hrs by Tango assay relative to 5-HT. Type of assay: functional, cell-based. Put shortly: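 HTLA cells (HEK293 stably expressing tTA-dependent luciferase reporter and β-arrestin2-TEV) transiently transfected with 5-HT7R-TCS-tTA. Plated in 1% dialysed FBS medium for 6 h, then given test compounds at 0.01 nM-100 μM final, about 22 h. Antagonist mode adds 1 μM 5-HT. BrightGlo luminescence read. Normalised to 5-HT (100%) and vehicle (0%). Three experiments, at least triplicate.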
(In general: A reporter such as luciferase makes a cellular process visible.)

The species named for assay [11] is Homo sapiens. Nature of the assay: Selectivity index, ratio of Ki for human 5-HT2A receptor to Ki for human 5-HT7 receptor. Summed up: as §2
Assay [12] concerns the target T2, 5-hydroxytryptamine receptor 1A (Homo sapiens, UniProt P08908).
T2 sequence (P08908 whole entry): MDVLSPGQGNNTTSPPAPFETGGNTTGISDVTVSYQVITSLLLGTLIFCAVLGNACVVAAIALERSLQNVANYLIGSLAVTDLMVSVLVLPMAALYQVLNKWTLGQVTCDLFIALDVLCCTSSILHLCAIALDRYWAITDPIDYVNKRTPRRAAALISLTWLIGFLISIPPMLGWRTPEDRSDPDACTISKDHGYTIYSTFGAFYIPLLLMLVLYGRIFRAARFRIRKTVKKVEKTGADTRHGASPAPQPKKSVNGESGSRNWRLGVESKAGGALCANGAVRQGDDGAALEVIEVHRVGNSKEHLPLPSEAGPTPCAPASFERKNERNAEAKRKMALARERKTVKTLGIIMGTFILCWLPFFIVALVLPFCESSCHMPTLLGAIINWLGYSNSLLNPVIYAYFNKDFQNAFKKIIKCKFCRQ
In words: Displacement of [3H]LSD from human 5-HT1A receptor expressed in HEK cell membranes after 1.5 hrs by microbeta scintillation counting method. Summed up:
as §3

For assay [13], the target named is T3, 5-hydroxytryptamine receptor 2C (Homo sapiens, UniProt P28335).
T3 sequence (P28335 whole entry): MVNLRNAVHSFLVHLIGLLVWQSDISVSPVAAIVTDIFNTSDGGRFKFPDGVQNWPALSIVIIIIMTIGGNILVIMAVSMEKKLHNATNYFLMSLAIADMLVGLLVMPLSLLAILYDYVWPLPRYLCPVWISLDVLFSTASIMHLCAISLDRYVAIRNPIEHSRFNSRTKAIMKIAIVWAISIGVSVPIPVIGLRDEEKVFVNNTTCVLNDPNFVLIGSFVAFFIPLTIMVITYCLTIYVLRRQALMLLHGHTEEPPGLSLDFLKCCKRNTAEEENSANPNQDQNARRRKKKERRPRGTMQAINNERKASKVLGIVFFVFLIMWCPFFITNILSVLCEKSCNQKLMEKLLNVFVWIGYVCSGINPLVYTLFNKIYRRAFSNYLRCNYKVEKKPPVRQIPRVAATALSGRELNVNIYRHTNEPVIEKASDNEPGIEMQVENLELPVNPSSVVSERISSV
In words: Displacement of [3H]LSD from human 5-HT2C receptor expressed in HEK cell membranes after 1.5 hrs by microbeta scintillation counting method. Put shortly: as §3

The target of assay [14] is 5-hydroxytryptamine receptor 1D (Homo sapiens, UniProt P28221). Nature of the assay: Displacement of [3H]LSD from human 5-HT1D receptor expressed in HEK cell membranes after 1.5 hrs by microbeta scintillation counting method. Put shortly:
as §3

In assay [15] the target is T1, 5-hydroxytryptamine receptor 7.
Assay [16] addresses 5-hydroxytryptamine receptor 1B (Homo sapiens, UniProt P28222). In words: Displacement of [3H]LSD from human 5-HT1B receptor expressed in HEK cell membranes after 1.5 hrs by microbeta scintillation counting method. Summed up: as §3
In assay [17] the target is T1, 5-hydroxytryptamine receptor 7. Nature of the assay: Inverse agonist activity at human 5-HT7 receptor expressed in HEK293 cells assessed as decrease in Gs protein-mediated cAMP accumulation by luminescence-based assay. In kind it is functional, cell-based. Summed up: as §1
Assay [18] addresses 5-hydroxytryptamine receptor 2A (Homo sapiens, UniProt P28223). Nature of the assay: Displacement of [3H]LSD from human 5-HT2A receptor expressed in HEK cell membranes after 1.5 hrs by microbeta scintillation counting method. Summed up: as §3

T1 sequence (P34969 whole entry): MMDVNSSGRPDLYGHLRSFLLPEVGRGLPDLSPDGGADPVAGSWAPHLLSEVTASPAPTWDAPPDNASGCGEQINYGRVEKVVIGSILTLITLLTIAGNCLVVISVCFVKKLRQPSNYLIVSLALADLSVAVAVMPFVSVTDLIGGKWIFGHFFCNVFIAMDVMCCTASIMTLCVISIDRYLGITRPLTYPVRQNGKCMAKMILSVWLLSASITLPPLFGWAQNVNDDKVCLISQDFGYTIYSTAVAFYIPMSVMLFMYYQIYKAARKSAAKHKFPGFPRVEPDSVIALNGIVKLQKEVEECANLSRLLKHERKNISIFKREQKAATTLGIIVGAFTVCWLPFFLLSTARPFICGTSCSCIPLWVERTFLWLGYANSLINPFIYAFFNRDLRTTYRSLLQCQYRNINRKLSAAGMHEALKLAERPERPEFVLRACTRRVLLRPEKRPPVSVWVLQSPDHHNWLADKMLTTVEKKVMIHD
Chain of 5-hydroxytryptamine receptor 1D (P28221 whole entry): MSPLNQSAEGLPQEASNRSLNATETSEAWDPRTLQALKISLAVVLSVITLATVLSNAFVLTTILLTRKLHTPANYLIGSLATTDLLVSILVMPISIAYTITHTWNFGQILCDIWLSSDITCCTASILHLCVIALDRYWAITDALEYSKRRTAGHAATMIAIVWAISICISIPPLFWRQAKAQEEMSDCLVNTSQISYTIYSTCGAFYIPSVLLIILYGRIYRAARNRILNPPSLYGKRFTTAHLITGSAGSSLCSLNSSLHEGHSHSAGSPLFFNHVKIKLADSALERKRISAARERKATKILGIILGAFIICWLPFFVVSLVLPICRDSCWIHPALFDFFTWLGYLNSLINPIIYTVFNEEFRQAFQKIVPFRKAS
Chain of 5-hydroxytryptamine receptor 1B (P28222 whole entry): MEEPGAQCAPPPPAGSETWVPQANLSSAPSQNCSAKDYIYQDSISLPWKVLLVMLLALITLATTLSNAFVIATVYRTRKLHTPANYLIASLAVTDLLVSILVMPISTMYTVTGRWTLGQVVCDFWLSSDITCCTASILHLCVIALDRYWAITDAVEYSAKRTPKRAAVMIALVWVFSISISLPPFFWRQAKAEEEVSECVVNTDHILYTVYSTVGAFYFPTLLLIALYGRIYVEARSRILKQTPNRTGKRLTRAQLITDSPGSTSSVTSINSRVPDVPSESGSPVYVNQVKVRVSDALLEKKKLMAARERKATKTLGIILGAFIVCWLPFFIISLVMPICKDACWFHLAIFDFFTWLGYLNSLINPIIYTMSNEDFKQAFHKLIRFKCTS
Chain of 5-hydroxytryptamine receptor 2B (P41595 whole entry): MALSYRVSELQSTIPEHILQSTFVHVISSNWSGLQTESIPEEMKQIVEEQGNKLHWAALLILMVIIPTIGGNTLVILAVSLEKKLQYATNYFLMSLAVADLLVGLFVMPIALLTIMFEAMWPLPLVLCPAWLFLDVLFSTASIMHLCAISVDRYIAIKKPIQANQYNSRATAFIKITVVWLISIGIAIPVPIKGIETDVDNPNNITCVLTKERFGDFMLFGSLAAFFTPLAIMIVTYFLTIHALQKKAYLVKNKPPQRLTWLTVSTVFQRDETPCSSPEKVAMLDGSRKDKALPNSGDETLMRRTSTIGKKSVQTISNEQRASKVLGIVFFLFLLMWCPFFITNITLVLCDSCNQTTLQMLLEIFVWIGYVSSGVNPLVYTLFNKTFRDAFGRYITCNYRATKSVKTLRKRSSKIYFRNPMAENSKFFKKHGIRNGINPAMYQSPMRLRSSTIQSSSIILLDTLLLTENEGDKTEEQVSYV
Chain of 5-hydroxytryptamine receptor 2A (P28223 whole entry): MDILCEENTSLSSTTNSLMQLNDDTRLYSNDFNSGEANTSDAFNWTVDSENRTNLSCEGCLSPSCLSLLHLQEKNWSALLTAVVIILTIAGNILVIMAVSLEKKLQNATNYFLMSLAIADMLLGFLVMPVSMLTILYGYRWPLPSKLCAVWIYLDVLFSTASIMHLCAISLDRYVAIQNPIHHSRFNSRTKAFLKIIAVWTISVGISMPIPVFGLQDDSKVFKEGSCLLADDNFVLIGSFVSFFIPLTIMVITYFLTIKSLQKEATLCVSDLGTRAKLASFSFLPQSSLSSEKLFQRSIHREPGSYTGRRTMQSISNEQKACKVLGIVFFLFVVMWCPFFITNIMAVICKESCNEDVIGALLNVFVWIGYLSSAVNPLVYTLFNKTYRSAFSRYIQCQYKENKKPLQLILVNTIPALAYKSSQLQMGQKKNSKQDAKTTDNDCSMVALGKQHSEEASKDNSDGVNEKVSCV

In general, Ki refers to a dissociation constant, usually derived from enzyme kinetics or from competition with a known ligand. Read a high Ki as a looser hold on the target. For orientation: Emax means the greatest response seen or fitted, relative to the assay's reference. The term IC50 denotes the concentration that inhibits the measured activity by half. For the compound `Clc1ccc(-c2n[nH]c3c2CCNCC3)cc1`, the Imax in [1] worked out at 94.8%. Also, the inhibition result in [2] is “inactive”. The Ratio Ki in the assay listed under Homo sapiens [3] worked out at 3.3; in the assay listed under Homo sapiens [4], 26.6; in the assay filed under Homo sapiens [6], 45.5; in the assay filed under Homo sapiens [7], 8.3; in the assay filed under Homo sapiens [11] it was 6.2. Also, the inhibition constant (Ki) is 100 nM in assay [5]; 248 nM in [8]; > 10000 nM in assay [9]; > 10000 nM in assay [12]; 799 nM in [13]; 2110 nM in assay [14]. Also, the results for the Ki in [16] and in assay [18] were > 10000 nM and 187 nM, respectively. The Emax in assay [10] was 62.8%. In addition, in assay [15], the IC50 was found to be 7790 nM. The outcome in [17] was Active.
With `Fc1ccc(-c2n[nH]c3c2CCNCC3)cc1`, in [1], the Imax turned out to be 98.4%. Moreover, the inhibition entry in assay [2] was “inactive”. Also, the Ratio Ki in the assay listed under Homo sapiens [3] was 0.9; in the assay filed under Homo sapiens [4], 1.9; in the assay filed under Homo sapiens [6], 7.6; in the assay filed under Homo sapiens [7], 4; in the assay listed under Homo sapiens [11], 1.7. Further, the Ki in [5] was 97 nM; in [8] it was 416 nM; in assay [9] it was > 10000 nM; in assay [12] it was 1870 nM; in assay [13], 200 nM; in assay [14] it was 636 nM. In addition, the results for the inhibitory constant (Ki) in [16] and in assay [18] were > 10000 nM and 175 nM, respectively. Further, the maximal response (Emax) in assay [10] turned out to be 53.9%. The midpoint of inhibition in assay [15], the IC50, lay at 6980 nM. The outcome in assay [17] was Active.
Take `Cc1ccc(-c2noc3c2CCNCC3)cc1`: the Imax in assay [1] is 95.8%. Further, in assay [2], the inhibition result was “inactive”. In addition, the Ratio Ki in the assay filed under Homo sapiens [3] was 9.4; in the assay filed under Homo sapiens [4] it was 1.3; in the assay listed under Homo sapiens [6], 112; in the assay listed under Homo sapiens [7], 30.8; in the assay filed under Homo sapiens [11] it was 8.6. The Ki was 150 nM in assay [5]; 492 nM in [8]; 1140 nM in assay [9]; > 10000 nM in assay [12]; 20 nM in assay [13]; 147 nM in [14]. For the same compound, the Ki in assay [16] was > 10000 nM; in assay [18] it was 138 nM. The Emax in assay [10] turned out to be 40.3%. The compound further returned a concentration for half-maximal inhibition (IC50) in assay [15] of 844 nM. Further, the outcome in assay [17] was Active.
